Experimental data: ChEMBL document CHEMBL4732114, “Design and structural optimization of novel 2H-benzo[h]chromene derivatives that target AcrB and reverse bacterial multidrug resistance” (Eur J Med Chem, 2021); call rule not given here
≈ marks a conversion by molar mass, not a printed value.

How the values were obtained:
[1] = biological target: T1, Multidrug efflux pump subunit AcrB (Escherichia coli (strain K12)) (UniProt P31224); test: Inhibition of AcrB in multidrug-resistant Escherichia coli BW25113 assessed as potentiation of erythromycin-induced antibacterial activity by measuring erythromycin MIC at 8 ug/ml by checkerboard titration method (reference value: 64 ug/ml); settings: dose 8.0 µg/ml
T1 sequence (whole entry): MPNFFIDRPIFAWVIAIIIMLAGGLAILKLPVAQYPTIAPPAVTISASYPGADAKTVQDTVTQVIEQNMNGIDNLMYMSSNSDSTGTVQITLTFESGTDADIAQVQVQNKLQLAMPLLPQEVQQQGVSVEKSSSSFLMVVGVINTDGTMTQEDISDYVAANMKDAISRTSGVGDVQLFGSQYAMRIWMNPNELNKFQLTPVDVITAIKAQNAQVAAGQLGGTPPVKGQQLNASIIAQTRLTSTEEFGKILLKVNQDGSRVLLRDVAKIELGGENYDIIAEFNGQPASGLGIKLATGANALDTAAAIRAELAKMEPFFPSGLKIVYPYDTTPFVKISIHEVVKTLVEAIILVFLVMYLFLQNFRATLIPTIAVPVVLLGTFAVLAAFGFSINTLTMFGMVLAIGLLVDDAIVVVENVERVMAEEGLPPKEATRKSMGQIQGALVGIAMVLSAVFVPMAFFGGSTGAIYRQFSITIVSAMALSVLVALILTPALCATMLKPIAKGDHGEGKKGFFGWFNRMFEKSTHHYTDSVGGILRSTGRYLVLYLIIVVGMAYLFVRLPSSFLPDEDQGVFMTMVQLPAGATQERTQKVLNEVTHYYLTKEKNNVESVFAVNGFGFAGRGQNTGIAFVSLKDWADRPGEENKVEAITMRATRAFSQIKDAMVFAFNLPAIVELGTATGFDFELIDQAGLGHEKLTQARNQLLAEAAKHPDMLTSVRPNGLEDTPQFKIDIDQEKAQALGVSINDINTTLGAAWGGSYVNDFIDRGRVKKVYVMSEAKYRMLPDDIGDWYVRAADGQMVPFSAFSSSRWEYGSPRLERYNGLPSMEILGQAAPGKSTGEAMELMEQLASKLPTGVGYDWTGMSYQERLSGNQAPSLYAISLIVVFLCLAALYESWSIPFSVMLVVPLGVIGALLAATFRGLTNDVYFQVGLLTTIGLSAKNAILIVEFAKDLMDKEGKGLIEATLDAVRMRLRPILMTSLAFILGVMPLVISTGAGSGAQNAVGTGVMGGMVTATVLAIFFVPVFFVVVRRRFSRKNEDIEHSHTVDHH

[2] = Toxicity in multidrug-resistant Escherichia coli BW25113 assessed as growth inhibition by two-fold broth dilution method
[3] = Toxicity in multidrug-resistant Escherichia coli BW25113 harboring AcrB deletion mutant assessed as growth inhibition by two-fold broth dilution method
[4] = biological target: T1, Multidrug efflux pump subunit AcrB (Escherichia coli (strain K12)); test: Inhibition of AcrB in multidrug-resistant Escherichia coli BW25113 assessed as potentiation of chloramphenicol-induced antibacterial activity by measuring chloramphenicol MIC at 8 ug/ml by checkerboard titration method (reference value: 8 ug/ml); settings: dose 8.0 µg/ml
[5] = biological target: T1, Multidrug efflux pump subunit AcrB (Escherichia coli (strain K12)); test: Inhibition of AcrB in multidrug-resistant Escherichia coli BW25113 assessed as potentiation of chloramphenicol-induced antibacterial activity by measuring chloramphenicol MIC at 16 ug/ml by checkerboard titration method (reference value: 8 ug/ml); settings: dose 16.0 µg/ml
[6] = biological target: T1, Multidrug efflux pump subunit AcrB (Escherichia coli (strain K12)); test: Inhibition of AcrB in multidrug-resistant Escherichia coli BW25113 assessed as potentiation of chloramphenicol-induced antibacterial activity by measuring chloramphenicol MIC at 64 ug/ml by checkerboard titration method (reference value: 8 ug/ml); settings: dose 64.0 µg/ml
[7] = biological target: T1, Multidrug efflux pump subunit AcrB (Escherichia coli (strain K12)); test: Inhibition of AcrB in multidrug-resistant Escherichia coli BW25113 assessed as potentiation of chloramphenicol-induced antibacterial activity by measuring chloramphenicol MIC at 128 ug/ml by checkerboard titration method (reference value: 8 ug/ml); settings: dose 128.0 µg/ml
[8] = biological target: T1, Multidrug efflux pump subunit AcrB (Escherichia coli (strain K12)); test: Inhibition of AcrB in multidrug-resistant Escherichia coli BW25113 assessed as potentiation of erythromycin-induced antibacterial activity by measuring erythromycin MIC at 64 ug/ml by checkerboard titration method (reference value: 64 ug/ml); settings: dose 64.0 µg/ml
[9] = biological target: T1, Multidrug efflux pump subunit AcrB (Escherichia coli (strain K12)); test: Inhibition of AcrB in multidrug-resistant Escherichia coli BW25113 assessed as potentiation of erythromycin-induced antibacterial activity by measuring erythromycin MIC at 128 ug/ml by checkerboard titration method (reference value: 64 ug/ml); settings: dose 128.0 µg/ml
[10] = biological target: T1, Multidrug efflux pump subunit AcrB (Escherichia coli (strain K12)); test: Inhibition of AcrB in multidrug-resistant Escherichia coli BW25113 assessed as potentiation of tetraphenylphosphonium-induced antibacterial activity by measuring tetraphenylphosphonium MIC at 16 ug/ml by checkerboard titration method (reference value: 1024 ug/ml); settings: dose 16.0 µg/ml
[11] = biological target: T1, Multidrug efflux pump subunit AcrB (Escherichia coli (strain K12)); test: Inhibition of AcrB in multidrug-resistant Escherichia coli BW25113 assessed as potentiation of tetraphenylphosphonium-induced antibacterial activity by measuring tetraphenylphosphonium MIC at 32 ug/ml by checkerboard titration method (reference value: 1024 ug/ml); settings: dose 32.0 µg/ml
[12] = biological target: T1, Multidrug efflux pump subunit AcrB (Escherichia coli (strain K12)); test: Inhibition of AcrB in multidrug-resistant Escherichia coli BW25113 assessed as potentiation of tetraphenylphosphonium-induced antibacterial activity by measuring tetraphenylphosphonium MIC at 64 ug/ml by checkerboard titration method (reference value: 1024 ug/ml); settings: dose 64.0 µg/ml
[13] = biological target: T1, Multidrug efflux pump subunit AcrB (Escherichia coli (strain K12)); test: Inhibition of AcrB in multidrug-resistant Escherichia coli BW25113 assessed as potentiation of tetraphenylphosphonium-induced antibacterial activity by measuring tetraphenylphosphonium MIC at 128 ug/ml by checkerboard titration method (reference value: 1024 ug/ml); settings: dose 128.0 µg/ml
[14] = biological target: T1, Multidrug efflux pump subunit AcrB (Escherichia coli (strain K12)); test: Inhibition of AcrB in multidrug-resistant Escherichia coli BW25113 assessed as potentiation of levofloxacin-induced antibacterial activity by measuring levofloxacin MIC at 8 ug/ml by checkerboard titration method (reference value: 0.06 ug/ml); settings: dose 8.0 µg/ml
[15] = biological target: T1, Multidrug efflux pump subunit AcrB (Escherichia coli (strain K12)); test: Inhibition of AcrB in multidrug-resistant Escherichia coli BW25113 assessed as potentiation of levofloxacin-induced antibacterial activity by measuring levofloxacin MIC at 16 ug/ml by checkerboard titration method (reference value: 0.06 ug/ml); settings: dose 16.0 µg/ml
[16] = biological target: T1, Multidrug efflux pump subunit AcrB (Escherichia coli (strain K12)); test: Inhibition of AcrB in multidrug-resistant Escherichia coli BW25113 assessed as potentiation of levofloxacin-induced antibacterial activity by measuring levofloxacin MIC at 128 ug/ml by checkerboard titration method (reference value: 0.06 ug/ml); settings: dose 128.0 µg/ml
Cell membrane = test: Induction of outer membrane permeabilization in wild type Escherichia coli BW25113 assessed as increase in nitrocefin hydrolysis at 128 ug/ml in presence of CCCP by spectroscopic analysis; settings: dose 128 µg/ml
Outline: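 Intact E. coli were treated with 10 μM CCCP to block nitrocefin efflux, then given compound, nothing, or polymyxin B as permeabilizer control. Nitrocefin was added, and hydrolysis by periplasmic β-lactamase was followed as the rise in absorbance at 490 nm. Duplicate experiments were run on different days.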

[17] = biological target: T1, Multidrug efflux pump subunit AcrB (Escherichia coli (strain K12)); settings: Escherichia coli BW25113; dose 8.0 µg/ml

Row | Compound | MIC [1] [µg/mL] | MIC [2] [µg/mL] | MIC [3] [µg/mL] | MIC [4] [µg/mL] | MIC [5] [µg/mL] | MIC [6] [µg/mL] | MIC [7] [µg/mL] | MIC [8] [µg/mL] | MIC [9] [µg/mL] | MIC [10] [µg/mL] | MIC [11] [µg/mL] | MIC [12] [µg/mL] | MIC [13] [µg/mL] | MIC [14] [µg/mL] | MIC [15] [µg/mL] | MIC [16] [µg/mL] | Activity (Cell membrane) | MIC [17] [µg/mL]
1 | Cc1ccc(COc2cccc3c4c(c(-c5nnco5)cc23)CCC(C)(C)O4)cc1 | 32 | > 512 | > 128 | 8 | 8 | 8 | 2 | 16 | 8 | 512 | 512 | 512 | 64 | 0.03 | 0.03 | 0.01 | Not Active | 16 (≈ 40 µM)
2 | CC1(C)CCc2c(-c3nnco3)cc3c(OCc4ccc(C#N)cc4)cccc3c2O1 | 64 | > 512 | > 128 | 8 | 4 | 4 | 2 | 64 | 32 | 1020 | 1020 | 512 | 512 | 0.06 | 0.06 | 0.06 | Not Active | 16 (≈ 38.9 µM)
3 | CC1(C)CCc2c(C(=O)N3CCOCC3)cc3c(OCc4ccc(C(F)(F)F)cc4)cccc3c2O1 | 64 | > 512 | > 128 | 8 | 8 | 8 | 4 | 16 | 16 | 512 | 512 | 512 | 256 | 0.06 | 0.06 | 0.06 | Not Active | 16 (≈ 32 µM)
4 | CC1(C)CCc2c(-c3nnco3)cc3c(OCc4ccccc4)cccc3c2O1 | 64 | > 512 | > 128 | 8 | 8 | 4 | 2 | 32 | 16 | 512 | 512 | 512 | 128 | 0.06 | 0.06 | 0.06 | Not Active | 16 (≈ 41.4 µM)
5 | COc1cccc(COc2cccc3c4c(c(-c5nnco5)cc23)CCC(C)(C)O4)c1 | 64 | > 512 | > 128 | 8 | 8 | 8 | 8 | 64 | 32 | 1020 | 1020 | 512 | 512 | 0.06 | 0.06 | 0.06 | Not Active | 16 (≈ 38.4 µM)
6 | COc1cccc(COc2cccc3c4c(c(C(=O)O)cc23)CCC(C)(C)O4)c1 | 64 | > 512 | > 128 | 8 | 8 | 4 | 4 | 32 | 16 | 1020 | 1020 | 512 | 256 | 0.06 | 0.06 | 0.06 | Not Active | 16 (≈ 40.8 µM)
7 | C=CC(=O)Nc1ccc(COc2cccc3c4c(c(C(=O)N5CCOCC5)cc23)CCC(C)(C)O4)cc1 | 16 | > 512 | > 128 | 4 | 4 | 4 | 2 | 16 | 8 | 512 | 256 | 128 | 64 | 0.06 | 0.06 | 0.01 | Not Active | 16 (≈ 32 µM)
